For one data set, the system named is P-gp. The settings on record: cited from earlier work.
A further data set deals with PARP-1 (Homo sapiens, UniProt P09874). In words: PARP-1 radioligand binding assay with [125I]KX1 in OVCAR8 cells. An outline of the steps:
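OVCAR8 ovarian cancer cells (BRCA1 methylated) seeded at 40,000 cells/well 24 h before the assay. Test compound diluted in RPMI (100 μM–0.064 nM), added with the [125I]KX1 radioligand, equilibrated 1 hr, then washed with PBS. Wells counted on a gamma counter. IC50 from non-linear sigmoidal dose-response fit, n=3; dose ranges were adjusted between repeats.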

A further data set deals with recombinant human P-gp (Homo sapiens, UniProt P08183). Kind of data set: Pgp-Glo assay. The settings on record: for Luminescence from unmetabolized ATP (P-gp ATPase stimulation or inhibition): 20 μM compound, 5 mM ATP, 1 hr at 37°C, normalized to Na3VO4.
Chain of recombinant human P-gp (P08183 whole entry): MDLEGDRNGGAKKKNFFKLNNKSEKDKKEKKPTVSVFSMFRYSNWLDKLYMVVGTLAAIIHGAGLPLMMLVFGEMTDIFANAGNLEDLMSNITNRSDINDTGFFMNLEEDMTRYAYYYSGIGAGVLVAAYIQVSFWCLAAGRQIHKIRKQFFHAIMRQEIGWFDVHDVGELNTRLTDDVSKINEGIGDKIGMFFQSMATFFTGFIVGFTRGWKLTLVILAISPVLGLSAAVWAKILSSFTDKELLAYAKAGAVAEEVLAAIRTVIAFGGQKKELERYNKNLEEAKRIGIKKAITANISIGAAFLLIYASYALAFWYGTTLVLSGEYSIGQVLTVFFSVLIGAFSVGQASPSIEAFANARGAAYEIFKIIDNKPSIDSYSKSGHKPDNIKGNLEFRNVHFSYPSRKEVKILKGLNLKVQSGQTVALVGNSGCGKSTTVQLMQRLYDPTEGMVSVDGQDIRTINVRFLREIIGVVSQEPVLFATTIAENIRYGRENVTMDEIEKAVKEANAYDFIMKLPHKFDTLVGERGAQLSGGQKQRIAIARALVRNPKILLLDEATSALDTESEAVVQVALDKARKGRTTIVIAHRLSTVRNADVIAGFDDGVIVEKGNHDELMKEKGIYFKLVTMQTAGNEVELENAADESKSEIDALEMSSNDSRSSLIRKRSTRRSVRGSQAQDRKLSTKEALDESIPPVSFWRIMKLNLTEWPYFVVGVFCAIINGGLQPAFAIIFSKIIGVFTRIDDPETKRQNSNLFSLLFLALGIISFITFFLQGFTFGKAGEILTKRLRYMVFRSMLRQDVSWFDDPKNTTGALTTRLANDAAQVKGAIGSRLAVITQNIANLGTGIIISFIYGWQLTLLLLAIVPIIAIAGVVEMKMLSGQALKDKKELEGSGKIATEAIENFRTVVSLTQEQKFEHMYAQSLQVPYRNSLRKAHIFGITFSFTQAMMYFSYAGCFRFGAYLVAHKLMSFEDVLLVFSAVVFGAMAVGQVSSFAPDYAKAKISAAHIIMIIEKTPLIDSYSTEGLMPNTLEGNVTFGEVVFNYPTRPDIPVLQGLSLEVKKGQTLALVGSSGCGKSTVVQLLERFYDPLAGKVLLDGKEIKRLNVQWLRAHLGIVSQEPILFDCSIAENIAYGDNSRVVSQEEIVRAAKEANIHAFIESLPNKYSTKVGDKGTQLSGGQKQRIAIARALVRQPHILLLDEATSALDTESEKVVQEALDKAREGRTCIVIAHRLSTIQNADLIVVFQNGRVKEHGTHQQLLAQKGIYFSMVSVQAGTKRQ

Consider 15 compounds from article PMC6378121 (Bioorganic chemistry, 2018).

One may read the IC50 as the concentration that gives 50% inhibition. Low values mean greater potency in that assay, high ones weaker potency in that assay.

Like-named read-outs stand apart in the source and are kept apart here.

Chain of PARP-1 (P09874 whole entry): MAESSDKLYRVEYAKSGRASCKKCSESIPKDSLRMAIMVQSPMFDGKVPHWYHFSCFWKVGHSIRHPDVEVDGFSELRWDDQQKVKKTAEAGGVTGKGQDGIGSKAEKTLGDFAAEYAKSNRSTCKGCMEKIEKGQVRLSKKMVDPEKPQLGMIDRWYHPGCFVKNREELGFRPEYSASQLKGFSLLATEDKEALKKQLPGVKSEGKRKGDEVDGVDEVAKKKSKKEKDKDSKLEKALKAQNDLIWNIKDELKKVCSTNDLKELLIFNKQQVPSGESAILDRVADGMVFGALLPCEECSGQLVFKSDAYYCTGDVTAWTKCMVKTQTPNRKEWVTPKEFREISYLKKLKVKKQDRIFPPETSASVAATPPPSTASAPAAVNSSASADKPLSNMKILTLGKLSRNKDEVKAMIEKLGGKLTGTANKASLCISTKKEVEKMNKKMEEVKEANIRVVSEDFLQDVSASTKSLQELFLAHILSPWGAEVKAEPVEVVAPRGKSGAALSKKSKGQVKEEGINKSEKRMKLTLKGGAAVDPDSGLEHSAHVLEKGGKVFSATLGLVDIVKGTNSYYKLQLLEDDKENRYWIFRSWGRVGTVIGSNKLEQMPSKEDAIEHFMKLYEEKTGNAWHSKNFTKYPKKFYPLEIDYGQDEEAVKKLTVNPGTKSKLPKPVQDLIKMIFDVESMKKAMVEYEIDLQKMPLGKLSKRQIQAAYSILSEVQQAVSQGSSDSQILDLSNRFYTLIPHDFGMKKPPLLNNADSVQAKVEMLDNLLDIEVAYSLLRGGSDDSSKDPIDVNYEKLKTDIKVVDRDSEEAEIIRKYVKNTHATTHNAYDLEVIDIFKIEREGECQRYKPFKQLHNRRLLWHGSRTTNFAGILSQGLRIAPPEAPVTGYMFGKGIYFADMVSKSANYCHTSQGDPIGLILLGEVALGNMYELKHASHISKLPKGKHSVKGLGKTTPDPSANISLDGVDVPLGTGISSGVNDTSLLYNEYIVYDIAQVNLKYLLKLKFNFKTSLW

Turning to `C[C@]12CCCN1CC1=NNC(=O)c3cc(F)cc4[nH]c2c1c34` [BGB-290], the P-gp substrate status result in the data set on P-gp was “weak P-gp substrates”.
Take `COC1CCN(C(=O)c2cc(Cc3n[nH]c(=O)c4ccccc34)ccc2F)CC1` [Compound 2, AZD2461]: the P-gp substrate status result is “weak P-gp substrates” with P-gp and “poor P-gp substrate” in the data set on P-gp (listed as AZD2461).
As to `O=C(c1cc(Cc2n[nH]c(=O)c3ccccc23)ccc1F)N1CC2(CC(OCCF)C2)C1` [Compound 9a, 4-(4-fluoro-3-(6-(2-fluoroethoxy)-2-azaspiro[3.3]heptane-2-carbonyl)benzyl)phthalazin-1(2H)-one], the IC50 at PARP-1 amounted to 10.7 ± 1.1 nM.
`O=C(c1cc(Cc2n[nH]c(=O)c3ccccc23)ccc1F)N1CC(OCCF)C1` [Compound 9b, 4-(4-fluoro-3-(3-(2-fluoroethoxy)azetidine-1-carbonyl)benzyl)phthalazin-1(2H)-one] gave an IC50 on PARP-1 of 7.5 ± 1.1 nM.
The same measure, in the same setting: the result for `O=C(c1cc(Cc2n[nH]c(=O)c3ccccc23)ccc1F)N1CC[C@@H](OCCF)C1` [Compound 9c, (R)-4-(4-fluoro-3-(3-(2-fluoroethoxy)pyrrolidine-1-carbonyl)benzyl)phthalazin-1(2H)-one] reads 10.1 ± 1.1 nM.
On PARP-1, `O=C(c1cc(Cc2n[nH]c(=O)c3ccccc23)ccc1F)N1CC[C@H](OCCF)C1` [Compound 9d, (S)-4-(4-fluoro-3-(3-(2-fluoroethoxy)pyrrolidine-1-carbonyl)benzyl)phthalazin-1(2H)-one] showed an IC50 of 6.8 nM.
Turning to `O=C(c1cc(Cc2n[nH]c(=O)c3ccccc23)ccc1F)N1CCC(OCCF)CC1` [Compound 9e, 4-(4-fluoro-3-(4-(2-fluoroethoxy)piperidine-1-carbonyl)benzyl)phthalazin-1(2H)-one], the IC50 at PARP-1 was 3.9 ± 1.2 nM. In addition, the “Luminescence from unmetabolized ATP (P-gp ATPase stimulation or inhibition)” value on recombinant human P-gp is given as “increased luminescence”. The P-gp substrate status entry at recombinant human P-gp (authors' conclusion from the P-gp assay) is given as “weak substrate for P-gp”.
`O=C(c1cc(Cc2n[nH]c(=O)c3ccccc23)ccc1F)N1CCCC(OCCF)CC1` (stereo not drawn) [Compound 9f, 4-(4-fluoro-3-(4-(2-fluoroethoxy)azepane-1-carbonyl)benzyl)phthalazin-1(2H)-one] showed an IC50 at PARP-1 of 5.6 ± 1.1 nM.
`O=C(c1cc(Cc2n[nH]c(=O)c3ccccc23)ccc1F)N1CCN(c2ccc(F)cc2)CC1` [Compound 11a, 4-(4-fluoro-3-(4-(4-fluorophenyl)piperazine-1-carbonyl)benzyl)phthalazin-1(2H)-one] came in with an IC50 on PARP-1 of 0.6 ± 1.2 nM.
`O=C(c1cc(Cc2n[nH]c(=O)c3ccccc23)ccc1F)N1CCC(c2ccc(F)cc2)CC1` [Compound 11b, 4-(4-fluoro-3-(4-(4-fluorophenyl)piperidine-1-carbonyl)benzyl)phthalazin-1(2H)-one] had an IC50 on PARP-1 of 1.3 nM. The “Luminescence from unmetabolized ATP (P-gp ATPase stimulation or inhibition)” value at recombinant human P-gp was “increased luminescence”.
In the case of `O=C(c1cc(Cc2n[nH]c(=O)c3ccccc23)ccc1F)N1CC2(C1)CN(c1ccc(F)cc1)C2` [Compound 14, 4-(4-fluoro-3-(6-(4-fluorophenyl)-2,6-diazaspiro[3.3]heptane-2-carbonyl)benzyl)phthalazin-1(2H)-one], the IC50 at PARP-1 is 0.3 nM. For the same compound, the “Luminescence from unmetabolized ATP (P-gp ATPase stimulation or inhibition)” value at recombinant human P-gp was “increased luminescence”.
Turning to `O=C(c1cc(Cc2n[nH]c(=O)c3ccccc23)ccc1F)N1CC2(CC(c3ccc(F)cc3)C2)C1` [Compound 17, 4-(4-fluoro-3-(6-(4-fluorophenyl)-2-azaspiro[3.3]heptane-2-carbonyl)benzyl)phthalazin-1(2H)-one], the IC50 at PARP-1 was 2.8 nM. The “Luminescence from unmetabolized ATP (P-gp ATPase stimulation or inhibition)” value on recombinant human P-gp was “increased luminescence”.
On to `[Na+].[Na+].[Na+].[O]=[V]([O-])([O-])[O-]` [Na3VO4, reference compound], for which the “Luminescence from unmetabolized ATP (P-gp ATPase stimulation or inhibition)” value at recombinant human P-gp was “increased luminescence”.
Regarding `O=C(c1cc(Cc2n[nH]c(=O)c3ccccc23)ccc1F)N1CCN(C(=O)C2CC2)CC1` [olaparib], in the data set on P-gp, the P-gp substrate status entry was “known substrates for P-gp”.
In the case of `C[C@]1(c2nc3c(C(N)=O)cccc3[nH]2)CCCN1` [veliparib], in the data set on P-gp, the P-gp substrate status result was “weak P-gp substrates”.
